Screens as filed in PubChem.
An excerpt weighted towards active compounds, which were near 3.8% of everything screened.
MPTP block: blocks calcium-induced mitochondrial swelling. AID 602449. inhibition, % at 10 µM. 360,000 compounds, 1.4% hits. isolated mouse mitochondria, Ca2+ swelling absorbance, 30 min;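 active = inhibition of 50% or more, scaled per plate between neutral and stimulator controls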;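 note: 0% = DMSO wells given calcium and 100% = 1 mM EGTA wells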
CHO parental Ca: counter-screen for OX1R antagonists: effect in parental CHO cells; parental CHO-K1, ATP-induced calcium, Fluo-8 fluorescence; 330,000 compounds, 0.63% hits; inhibition, % at 5.6 µM; AID 463079;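 active = inhibition above that plate's mean sample inhibition plus 3 SD, cut at about 26% in these data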;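 note: 0% = ATP-challenged DMSO wells and 100% = DMSO wells without ATP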
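Assay system: parental CHO cells; Read-out basis: percent inhibition of ATP-evoked calcium rise, normalized to controls; Benchmarks: ATP and no-ATP DMSO wells; Compound dosing: single nominal dose of 5.6 µM per compound; Signal: Fluo-8 calcium dye fluorescence; Also added: ATP as calcium-mobilizing challenge; Repeats: singlicate.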
OX1R antag-1: blocks the human orexin 1 receptor; 330,000 compounds, 1.8% hits; OX1R-expressing cells, FRET antagonist read-out; inhibition, % at 6.6 µM; in the data active = inhibition mostly above about 38%, no sharp cut-off; inactive = mostly below about 40%;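 note: 0% = agonist challenge alone and 100% = reference antagonist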
GPR7 antag: blocks human GPR7 receptor signaling; P48145; GPR7-expressing cells, fluorescence antagonist assay; inhibition, % at 4.4 µM; 290,000 compounds, 1.1% hits; AID 1861; in the data active = inhibition above about 16%, passing the limit was not always enough;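 note: cells stimulated with the agonist NPW; 0% = agonist with vehicle and 100% = vehicle without agonist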
Target sequence (P48145 whole entry, looked up): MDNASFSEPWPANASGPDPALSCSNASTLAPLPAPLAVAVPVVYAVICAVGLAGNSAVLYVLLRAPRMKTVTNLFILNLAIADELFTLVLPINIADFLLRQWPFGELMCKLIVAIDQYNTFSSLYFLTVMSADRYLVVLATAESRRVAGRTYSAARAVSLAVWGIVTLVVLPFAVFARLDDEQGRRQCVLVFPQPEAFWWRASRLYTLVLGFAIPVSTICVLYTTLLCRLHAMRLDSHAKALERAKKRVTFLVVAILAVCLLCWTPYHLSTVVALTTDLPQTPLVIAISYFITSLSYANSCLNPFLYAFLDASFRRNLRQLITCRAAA
OX1R antag-2: blocks the human orexin 1 receptor. CHO/OX1R cells, Fluo-8 calcium fluorescence, orexin A. inhibition, % at 5 µM. 330,000 compounds, 0.43% hits. AID 434989;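 active = inhibition above its plate's threshold, mean inhibition of all tested compounds on the plate plus 3 SD, cut at about 37% in these data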;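 note: 0% = orexin A challenge wells and 100% = SB-334867-A antagonist wells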
MPTP counter: Rhodamine 123 counter-screen of mitochondrial pore hits | shares compounds with MPTP block | inhibition, % at 10 µM | isolated mitochondria, membrane potential, Rhodamine 123 fluorescence | 5,000 compounds, 78% hits; in the data active = inhibition above about 22%;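 note: 0% = DMSO vehicle and 100% = positive control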
MPTP swell DR: MPTP inhibition, dose response swelling confirmation; isolated mitochondria swelling, absorbance; IC50, µM; 780 compounds, 58% hits; shares compounds with MPTP block; in the data active = IC50 below about 20 µM
MPTP counter DR: MPTP inhibitor counter-screen activity, dose response. shares compounds with MPTP block. isolated mitochondria counterscreen, fluorescence read-out. IC50, µM. 780 compounds, 49% hits. AID 651564; in the data active = IC50 below about 80 µM
* hit, by the source's call; · = not tested or not shown.

SMILES	MPTP block	CHO parental Ca	OX1R antag-1	GPR7 antag	OX1R antag-2	MPTP counter	others
COc1ccc(CCNc2ncnc3c2oc2ccccc23)cc1OC	97*	79*	78*	37*	60*	99*
O=S(=O)(c1ccc(NC(=S)NCCC(c2ccccc2)c2ccccc2)cc1)N1CCOCC1	97*	3	21	-2	3	80*
O=C(CN1CCN(S(=O)(=O)N2CCCCC2)CC1)Nc1cc(Cl)cc(Cl)c1	2	-23	2	9	-30	·
COc1ccc(CN(C)C(=O)CCNS(=O)(=O)c2ccccc2)c(OC)c1	1	·	·	·	·	·
CCC(C)Nc1nc(C)nc2c1oc1ccccc12 (configuration not stated)	27	-25	26	-17	-18	·
CC1(C(=O)O)CCN1C(=O)c1cccc(OC(F)(F)F)c1 (configuration not stated)	-2	·	·	·	·	·
S=C(Nc1ccccc1)Nc1ccc(Br)cc1	95*	3	6	-4	-2	88*
CC(C)NC(=S)NC(=O)c1ccc(Cl)cc1Cl	-2	-19	4	2	-32	·
Cc1ccc(S(=O)(=O)NNC(=O)C2CC=CCC2C(=O)O)cc1 (configuration not stated)	55*	0	6	4	-10	2	MPTP swell DR=>100;MPTP counter DR=>80
O=C(OCc1cccc(Cl)c1)c1cc(S(=O)(=O)N2CCCCC2)ccc1N1CCOCC1	1	8	1	2	-17	·
O=C(Cc1cccc(NC(=O)C2CCN(C(=O)c3ccccc3)CC2)c1)Nc1cccc(C(=O)N2CCCCC2)c1	-2	·	·	·	·	·
Cc1onc(-c2ccccc2Cl)c1C(=O)N1CCN(C)CC1	0	-8	9	1	17	·
COc1ccc(CNCC(O)COc2cccc3c2OC(C)(C)C3)cc1 (configuration not stated)	75*	0	13	-6	-14	46*
O=C(Nc1ccc2ccccc2c1)C(c1ccccc1)C1CCCC1 (configuration not stated)	79*	-3	30	14	-18	62*
O=S(=O)(NCc1ccncc1)c1ccc(Br)s1	63*	38	61	9	40	96*
CCCCCn1nc(C(=O)OCc2nc(N)nc(Nc3ccccc3)n2)c2ccccc2c1=O	0	-31	14	·	-35	·
Clc1nc(NCCc2ccccc2)c2cn[nH]c2n1	0	·	·	·	·	·
O=C(NC1CCCC1)c1sc(=S)n2c1[nH]c(=O)c1ccccc12	87*	-8	35	12	-4	97*
S=C(NCc1ccco1)Nc1ccc(Oc2ccccc2)cc1	78*	1	8	-1	-5	85*
O=C(CSc1ncccn1)Nc1ccc(Cl)c(S(=O)(=O)N2CCOCC2)c1	-1	-2	5	·	-17	·
Cc1ccc(S(=O)(=O)/N=C2\C=C(Nc3cccc(C(=O)O)c3)C(=O)c3ccccc32)cc1	13	-15	35	-21	-20	·
O=c1oc2c(-c3cccc(F)c3)cc(O)cc2s1	84*	-2	10	-4	1	85*
CCOC(=O)/C(=N\Nc1ccccc1Cl)N(C)C1CCCCC1	0	1	5	-5	-7	·
Cc1cc(C)n(CCc2nc(-c3ccco3)cs2)n1	55*	-8	14	6	-21	-6	MPTP swell DR=>100;MPTP counter DR=>80
c1ccc2c(c1)OCC(CNc1ncnc3sccc13)O2 (configuration not stated)	99*	68*	52	17	24	103*
N#Cc1ccc(S(=O)(=O)N2CCN(C(=O)c3cn(-c4ccccc4)nc3-c3cccnc3)CC2)cc1	-1	·	·	·	·	·
COc1ccc([N+](=O)[O-])cc1NC(=O)CSc1ccc2ccccc2c1	62*	24	61*	1	-3	31*
